Only some compounds are listed: those with a hit (about 2.3% of all), similar ones and a draw of the others.
TRPC4 act – opens the mouse TRPC4 cation channel | B-score at 10 µM | 0.49% of 310,000 active | Q9QUQ5 | HEK293 TRPC4beta/mu-opioid, Fluo4 calcium fluorescence; hits give high values;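 active means B-score above 5 SD of library B-scores, and initial fluorescence ratio not above library mean plus 5 SD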;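 further: positive B-score marks a calcium rise read as TRPC4 activation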
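Assay system: HEK293 cells stably co-expressing mouse TRPC4beta and mu-opioid receptor / Timing: Fluo4 dye loading 45 min at room temperature, 110 s recording / Signal: Fluo4 calcium-sensitive dye fluorescence, kinetic, 1 Hz baseline / Read-out: integrated baseline-normalised fluorescence ratio, converted to per-well B score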
TRPC6 activator – activators of mouse TRPC6 channel; Q61143; B-score at 10 µM; 0.13% of 310,000 active; HEK293-TRPC6 membrane potential dye fluorescence; hits give high values;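 active means B-score of the integrated fluorescence ratio above library mean plus 3 SD, and starting fluorescence ratio within library mean plus 5 SD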;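 further: higher score means more depolarization so channel activation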
Target sequence (Q61143 whole entry, looked up): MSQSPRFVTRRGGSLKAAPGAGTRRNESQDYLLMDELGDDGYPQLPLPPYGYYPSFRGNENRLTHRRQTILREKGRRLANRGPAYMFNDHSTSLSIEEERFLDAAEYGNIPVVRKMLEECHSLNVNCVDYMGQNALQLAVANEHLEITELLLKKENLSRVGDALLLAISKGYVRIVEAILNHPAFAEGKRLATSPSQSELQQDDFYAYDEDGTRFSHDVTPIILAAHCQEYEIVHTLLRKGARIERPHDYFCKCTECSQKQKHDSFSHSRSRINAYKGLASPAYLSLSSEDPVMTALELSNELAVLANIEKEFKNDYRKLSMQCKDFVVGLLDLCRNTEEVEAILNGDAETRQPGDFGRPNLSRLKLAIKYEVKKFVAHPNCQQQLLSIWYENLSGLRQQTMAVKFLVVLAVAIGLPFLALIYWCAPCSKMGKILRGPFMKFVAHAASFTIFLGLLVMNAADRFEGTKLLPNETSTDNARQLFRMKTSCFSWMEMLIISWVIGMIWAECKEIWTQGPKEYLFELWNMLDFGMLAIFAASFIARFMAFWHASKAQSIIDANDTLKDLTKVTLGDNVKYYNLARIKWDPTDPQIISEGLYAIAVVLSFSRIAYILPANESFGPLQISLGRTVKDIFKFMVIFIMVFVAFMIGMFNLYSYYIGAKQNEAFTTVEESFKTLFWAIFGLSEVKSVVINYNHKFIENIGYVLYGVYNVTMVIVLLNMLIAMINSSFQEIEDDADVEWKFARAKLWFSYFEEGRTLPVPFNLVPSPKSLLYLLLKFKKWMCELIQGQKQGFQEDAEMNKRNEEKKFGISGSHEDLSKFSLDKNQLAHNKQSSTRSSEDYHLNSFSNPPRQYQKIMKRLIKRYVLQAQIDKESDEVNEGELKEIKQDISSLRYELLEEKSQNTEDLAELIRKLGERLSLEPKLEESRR
TRPC4 block – blocks the mouse TRPC4 cation channel; 0.39% of 300,000 active; B-score at 10 µM; AID 2247; HEK293 TRPC4beta/mu-opioid, DAMGO-evoked Fluo4 calcium flux; hits give low values;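 active means B-score over 3 SD under the library average, no early fluorescence shift, positive overall ratio signal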
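test system = HEK293 cells with stable TRPC4beta plus mu-opioid receptor expression | detection = Fluo4 Ca2+ flux fluorescence | read-out = integrated fluorescence ratio relative to baseline, converted to per-well B score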
TRPC6 inhibitor – blocks the mouse TRPC6 cation channel | B-score at 10 µM | 1.1% of 310,000 active | HEK293-TRPC6, membrane potential dye, ACh-evoked depolarization; hits give low values | AID 2553 | Q61143;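 active means B-score under library mean minus 3 SD, initial fluorescence not abnormally high, positive integrated signal ratio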;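 further: B-score derived from integrated fluorescence ratio over the kinetic read; more negative B-score means stronger inhibition of depolarization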
TRPC4 potent – TRPC4 (mouse) allosteric potentiation | 0.42% of 310,000 active | B-score at 10 µM | HEK293 TRPC4beta/mu-opioid, DAMGO EC20, Fluo-4 Ca2+ flux; hits give high values;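 active means B-score of calcium response area above 5 SD of library B-scores, with initial fluorescence ratio within 5 SD of library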;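 further: B-score of integrated fluorescence ratio over time as area under calcium response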
TRPC4 sel inh 2 – second selectivity test of TRPC6 inhibitors: effect on mouse TRPC4; HEK293 TRPC4/MOR, membrane potential dye fluorescence; channel activated by saturating DAMGO dose; AID 2776; 42% of 920 active; inhibition, % at 10 µM; shares compounds with TRPC6 inhibitor;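 active means compounds whose fluorescence signal differed from control wells by over 3 SD, either direction, in both duplicate plates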
TRPC4 spec – tests whether TRPC6 inhibitors also affect mouse TRPC4 | activity change, negative = inhibition, % at 10 µM | AID 2777 | shares compounds with TRPC6 inhibitor | HEK293 TRPC4/mu-opioid, membrane potential fluorescence | 61% of 920 active;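 active means rise or fall in signal beyond 3 SD of buffer-only wells in both replicate plates, either sign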;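 further: integrated kinetic ratio of fluorescence range over baseline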
HEK293 MPD ctr 2-1 – parental HEK293 nonspecific activity of TRPC6 inhibitors, second screen; shares compounds with TRPC6 inhibitor; parental HEK293 membrane potential dye fluorescence; maximal acetylcholine challenge after compound addition; signal change vs control, % at 10 µM; 31% of 920 active; AID 2779;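 active means membrane potential signal moving either way by over 3 SD of the maximum-effect control, in both duplicate plates, meaning non-specific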
HEK293 MPD ctr-1 – parental HEK293 nonspecific activity of TRPC6 inhibitors; shares compounds with TRPC6 inhibitor; parental HEK293 membrane potential dye fluorescence; membrane potential signal change, % at 10 µM; 60% of 920 active; AID 2780;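 active means membrane potential signal shifting up or down by more than 3 SD of buffer-only wells, on both duplicate plates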
HEK293 MPD ctr-2 – counter-screen for TRPC6 modulators: effect in parental HEK293 cells | shares compounds with TRPC6 inhibitor | membrane potential dye fluorescence | membrane potential signal change, % at 10 µM | 51% of 2,400 active | AID 488924;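 active means membrane potential signal moves up or down beyond 5 SD from buffer-only wells, on both duplicate plates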
HEK293 MPD ctr 2-2 – second counter-screen for TRPC6 modulators: effect in parental HEK293 cells. AID 488926. membrane potential dye fluorescence; after compound, maximal acetylcholine stimulation. inhibition, % at 10 µM. 14% of 2,400 active. shares compounds with TRPC6 inhibitor;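 active means membrane potential signal drops by more than 5 SD from the mean control signal, in both duplicate plates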;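 further: plate controls were acetylcholine ECmax control wells for no effect and buffer only wells for full effect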
TRPC4 ctr mod – mouse TRPC4 off-target activity of TRPC6 modulators. 69% of 2,400 active. percent change from control (negative = decrease, positive = increase), % at 10 µM. HEK293 TRPC4/mu-opioid, membrane potential fluorescence. shares compounds with TRPC6 inhibitor;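 active means membrane potential signal moved up or down beyond 5 SD of buffer control wells, in both duplicate plates, actives on both sides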;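 further: plate controls were assay buffer wells for no effect and DAMGO maximal-effect wells for full effect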
TRPC4/MOR inh 2 – second check of whether TRPC6 modulators also affect mouse TRPC4. shares compounds with TRPC6 inhibitor. HEK293 TRPC4/mu-opioid, membrane potential dye fluorescence; stimulated with maximal-effect DAMGO. inhibition, % at 10 µM. 55% of 2,400 active. AID 488928;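 active means drop in membrane potential signal beyond 5 SD of the control wells in both duplicate plates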;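 further: TRPC4 counter screen for TRPC6 hits run under conditions tuned for TRPC6 not TRPC4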
TRPC6 inh conf – confirmation of mouse TRPC6 inhibitors. shares compounds with TRPC6 inhibitor. HEK293-TRPC6, membrane potential dye, ACh-evoked depolarization. inhibition, % at 10 µM. 43% of 3,300 active. AID 488960;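 active means fluorescence ratio falls more than 5 SD below the full-stimulation control mean, in both duplicate runs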;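 further: integrated fluorescence ratio of peak minus minimum over baseline after agonist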
TRPC6 act confirm – mouse TRPC6 activator confirmation. HEK293-TRPC6 membrane potential dye fluorescence, FDSS. activation, % at 10 µM. shares compounds with TRPC6 inhibitor. 11% of 2,800 active;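 active means ratio signal rise beyond 5 SD above unstimulated control wells' mean, seen in both duplicate runs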;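 further: plate controls were buffer EC0 wells for no effect and acetylcholine ECmax response for full effect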
Starred values were filed as active, the others as inactive; i = inactive; / = no result given.

SMILES | TRPC4 act | TRPC6 activator | TRPC4 block | TRPC6 inhibitor | TRPC4 potent | HEK293 MPD ctr-2 | HEK293 MPD ctr 2-2 | TRPC4 ctr mod | TRPC4/MOR inh 2 | TRPC6 inh conf | TRPC6 act confirm | others
CCOC(=O)c1cnc2ccc(C)cc2c1NCCN1CCOCC1 | i | i | i | -5.06* | i | i | i | 15.0%* | 34.0%* | 42.5%* | i
CC(=O)c1cnc(Nc2nc(C)c3ccc(C)cc3n2)nc1C | i | i | i | -5.66* | i | -153.5%* | 81.0%* | -20.5%* | i | i | i
COc1cc(O)c(C(CCN2CCCC(C)C2)c2ccc(N(C)C)cc2)c(OC)c1 (centres undefined) | i | i | i | -7* | i | / | / | / | / | i | i | TRPC4 sel inh 2=61.5%*;TRPC4 spec=i;HEK293 MPD ctr 2-1=i;HEK293 MPD ctr-1=i
CCOC(=O)c1c(NC(=O)c2c(C(=O)O)cccc2[N+](=O)[O-])sc2c1CCCC2 | i | 29.5* | i | i | i | 194.0%* | i | 31.0%* | i | i | 116.5%*
Cn1c(CNC2CCCCC2)c(C#N)c2ccccc21 | i | i | i | i | i | / | / | / | / | / | /
N=C1C(c2nc(-c3ccc(Cl)cc3)cs2)=C(O)CN1NC(=O)c1ccc(O)cc1 | i | i | i | i | i | / | / | / | / | / | /
CS(=O)(=O)N1CCN(Cc2cc(=O)n3ccsc3n2)CC1 | i | i | i | i | i | / | / | / | / | / | /
NCc1cc2c3c(c1)CCCN3CCC2 | i | i | i | -5.73* | i | i | i | i | i | i | i
CCCCCC/C=C/c1ccc(OC)c([C@H]2[C@H]3C=CC[C@@H](C)[C@@H]3C(=O)N2Cc2ccccc2)c1 | i | i | i | i | i | / | / | / | / | / | /
O=C(NCCc1ccccn1)C1CCCN1S(=O)(=O)c1ccc(Cl)cc1 (centres undefined) | i | i | i | i | i | / | / | / | / | / | /
CCN(c1ccccc1)P(=O)(Nc1ccccc1)Nc1ccccc1 | i | i | i | i | i | / | / | / | / | / | /
CCCCNC(=O)CCn1nc(-c2ccccc2)ccc1=O | i | i | i | i | i | / | / | / | / | / | /
O=C1CC(c2ccco2)CC(O)=C1C=NCCN1CCNCC1 (centres undefined) | i | i | i | -8.7* | i | / | / | / | / | i | i | TRPC4 sel inh 2=i;TRPC4 spec=i;HEK293 MPD ctr 2-1=i;HEK293 MPD ctr-1=i
COc1ccc2nc(C)cc(Nc3ccc(N4CCOCC4)cc3)c2c1 | i | i | i | i | i | / | / | / | / | / | /
O=C1CC(c2ccc(F)cc2)CC(O)=C1C=NCCN1CCNCC1 (centres undefined) | i | i | i | i | i | / | / | / | / | / | /
CCOc1nc(Nc2ccc(OC)c(Cl)c2)nc(N2CCN(c3ccc(OC)cc3)CC2)n1 | i | i | i | i | i | / | / | / | / | / | /
COc1cc([N+](=O)[O-])ccc1NC(=O)Nc1cnccn1 | i | i | i | -5.51* | i | i | i | 76.5%* | 90.5%* | 58.5%* | /
COc1cc(OC)c2c(-c3ccccc3)cc(=O)oc2c1C(CCN1CCCCC1)c1ccc(N(C)C)cc1 (centres undefined) | 116* | i | i | -6.23* | i | i | i | 36.0%* | 103.5%* | 55.0%* | i
CCCN(CC#CC(O)(c1ccccc1)c1cccnc1)CCC (centres undefined) | i | i | i | i | i | / | / | / | / | / | /
CCOC(=O)N1CCN(C(=O)CN(c2cc(Cl)ccc2OC)S(=O)(=O)c2ccccc2)CC1 | i | i | i | -7.89* | i | / | / | / | / | i | i | TRPC4 sel inh 2=i;TRPC4 spec=7.5%*;HEK293 MPD ctr 2-1=i;HEK293 MPD ctr-1=3.1%*
COc1cc2c(cc1OC)-c1cc3ccc4c(c3c[n+]1CC2)OCO4 | i | i | i | -7.36* | i | i | 91.0%* | -193.5%* | 37.0%* | 46.5%* | i
COc1ccc(-n2c(-c3ccc(Br)cc3)c[n+]3c2CCC3)cc1 | i | i | i | -7.17* | i | / | / | / | / | 60.5%* | i | TRPC4 sel inh 2=76.5%*;TRPC4 spec=i;HEK293 MPD ctr 2-1=-75.0%*;HEK293 MPD ctr-1=-192.0%*
CCc1ccccc1NC(=O)C1CCCN(S(=O)(=O)c2ccc3c(c2)CC(C)N3C(C)=O)C1 (centres undefined) | i | i | i | i | i | / | / | / | / | / | /
COC(=O)c1ccc(NC2(C#N)C(=O)Nc3ccccc32)cc1 (centres undefined) | i | i | i | -8.5* | i | / | / | / | / | 88.4%* | / | TRPC4 sel inh 2=i;TRPC4 spec=i;HEK293 MPD ctr 2-1=i;HEK293 MPD ctr-1=i
O=C(NC1CCCCC1)N1CCCC(c2nc(-c3cccs3)no2)C1 (centres undefined) | i | i | i | i | i | / | / | / | / | / | /
CCn1cc(Cl)c(C(=O)Nc2nc3ccccc3n2CCN2CCCCC2)n1 | i | i | i | -8.65* | i | -270.5%* | 73.5%* | -41.5%* | 65.5%* | 60.5%* | i
CC(=O)C(Cc1cccc(F)c1)(Cc1cccc(F)c1)C(C)=O | i | i | i | -5.95* | i | 113.5%* | i | 34.0%* | i | i | /
COc1ccc2nc(C)cc(Nc3ccc(C)cc3)c2c1 | i | i | -7* | -6.62* | i | / | / | / | / | 68.4%* | i | TRPC4 sel inh 2=42.5%*;TRPC4 spec=-25.9%*;HEK293 MPD ctr 2-1=i;HEK293 MPD ctr-1=-272.5%*
N=c1c(C(=O)NCc2ccco2)cc2c(=O)n3ccccc3nc2n1Cc1ccccc1 | i | i | i | -7.09* | i | i | i | -39.5%* | 45.5%* | i | i

Screens: PubChem BioAssay, Johns Hopkins Ion Channel Center
